High-throughput results: PubChem BioAssay, several laboratories
FLuc stim CS: firefly luciferase counter-screen for stimulation assays | P08659 | ATPlite luciferase biochemical, luminescence, 10 min; 0 = ATP-free wells, 1 = DMSO control | activation factor at 10 µM | 200,000 tested, under 10 active;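 active means luciferase activation factor, scaled between plate controls, of at least 2 with compound at 10 µM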
Target sequence (P08659 whole entry, looked up): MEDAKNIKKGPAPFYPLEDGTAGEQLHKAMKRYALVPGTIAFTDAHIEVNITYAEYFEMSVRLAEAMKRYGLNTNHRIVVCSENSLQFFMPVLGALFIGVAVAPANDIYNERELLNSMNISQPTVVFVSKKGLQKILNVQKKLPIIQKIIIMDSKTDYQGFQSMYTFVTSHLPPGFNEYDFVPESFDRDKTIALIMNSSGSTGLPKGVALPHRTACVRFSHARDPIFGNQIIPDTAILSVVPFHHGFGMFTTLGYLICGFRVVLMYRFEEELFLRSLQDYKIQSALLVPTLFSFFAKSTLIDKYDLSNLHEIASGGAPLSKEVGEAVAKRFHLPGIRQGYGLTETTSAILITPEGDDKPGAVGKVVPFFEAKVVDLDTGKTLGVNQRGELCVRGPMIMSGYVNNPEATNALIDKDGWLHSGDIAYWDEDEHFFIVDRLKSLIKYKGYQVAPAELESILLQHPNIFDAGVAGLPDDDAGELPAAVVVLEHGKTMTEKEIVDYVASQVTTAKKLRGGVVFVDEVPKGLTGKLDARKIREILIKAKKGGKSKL
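System: cell-free luciferase reagent; medium: PBS as buffer for the ATP substrate; doses: test compounds dosed from 2 mM stocks in 100% DMSO; incubation: 10 min, room temperature; measured by: luminescence from luciferase reaction; read-out: luciferase activation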
APP 5'UTR act: APP 5'UTR luciferase reporter activation | SH-SY5Y APP 5'UTR luciferase reporter, luminescence; zero percent = DMSO vehicle wells | 1% of 190,000 active | activation, % at 2 µM;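 active means activation above a set limit, based on mean plus 3 SD of controls, cut at about 140% in these data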
Pf gamet viab: P. falciparum stage V gametocyte viability inhibition | P. falciparum stage V gametocytes, ATP luminescence, 24 h | inhibition, % at 10.9 µM | 0.065% of 150,000 active;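 active means inhibition above the mean plus 3 SD of compounds within the control limits, set per campaign, cut at about 38% in these data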;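 further: 0% = DMSO wells and 100% = medium only without gametocytes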
STAT1 activator: STAT1 signaling activation | activation (% of control), % at 5.5 µM | NIH 3T3 STAT1-luciferase reporter, IFN-gamma, luminescence; 100% = IFN-gamma alone, no compound | 2.6% of 200,000 active | AID 932;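 active means activation above the screen-wide mean activation plus 3 SD, cut at about 130% in these data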;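 further: raw ratio to IFN-gamma control signal so 100% means no change and 0% no light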
NF-kB expr up: raises NF-kB expression in human neuronal cells; NF-kB reporter expression; hits give high values; fold change at 12.5 µM; 1.6% of 190,000 active; AID 1239; in the data active means fold change above about 3.3
FLuc inh counter: inhibits firefly luciferase, flagging false hits in luciferase inhibition screens | P08659 | ATPLite firefly luciferase biochemical luminescence, 10 min | inhibition, % at 10 µM | 1.5% of 200,000 active;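 active means inhibition above about 50% when tested at 10 µM, limit read from the data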
Starred values were filed as active, the others as inactive. Shown are actives, neighbours in structure and some others; about 3.5% of the full set was active somewhere.

What do the screens show for `C=CCOc1ccc(C(=O)NC2CCCCC2)cc1`?
FLuc stim CS: 0.8; APP 5'UTR act: 23; STAT1 activator: 132*; NF-kB expr up: 2.1; FLuc inh counter: 24

Results for COc1ccc(NC(=O)N(C)C[C@H]2Oc3ccc(NC(=O)Nc4c(C)noc4C)cc3C(=O)N([C@H](C)CO)C[C@H]2C)cc1 ?
Pf gamet viab: -7

What do the screens show for `CN(C)c1nc(N)nc(-c2nc3ccccc3s2)n1`?
FLuc stim CS: 0.7; APP 5'UTR act: 25; Pf gamet viab: 22; STAT1 activator: 135*; NF-kB expr up: 2.9; FLuc inh counter: 32

How did O=C(O)COc1ccccc1/C=N/NC(=O)c1cc(-c2ccc(F)cc2)nc2ccccc12 do in these assays?
FLuc stim CS: 0.4; APP 5'UTR act: 24; Pf gamet viab: -2; STAT1 activator: 99; NF-kB expr up: 0.93; FLuc inh counter: 59*

Results for Cc1ccc(NC(=O)c2csnn2)c(C)c1 ?
FLuc stim CS: 1; APP 5'UTR act: 16; Pf gamet viab: 15; STAT1 activator: 100; NF-kB expr up: 1.7; FLuc inh counter: -4

Results for O=C1/C(=C\c2ccncc2)CCc2ccccc21 ?
Pf gamet viab: -32

How did c1ccc(CCc2nc(-c3ccccc3)no2)cc1 do in these assays?
FLuc stim CS: 1; APP 5'UTR act: 18; STAT1 activator: 134*; NF-kB expr up: 1.8; FLuc inh counter: 2

Results for Cc1ccccc1COc1ccc(/C=C(\C#N)C(N)=O)cc1 ?
FLuc stim CS: 1.1; APP 5'UTR act: 9; STAT1 activator: 111; NF-kB expr up: 1.3; FLuc inh counter: -5

How did c1ccc2c(c1)nnn2-c1ncnc2sccc12 do in these assays?
FLuc stim CS: 0.8; APP 5'UTR act: 16; Pf gamet viab: -19; STAT1 activator: 134*; NF-kB expr up: 2.1; FLuc inh counter: 15

What do the screens show for `O=C1CCCCC1Sc1nnc(-c2ccc3c(c2)OCO3)o1` (centres undefined)?
FLuc stim CS: 0.1; APP 5'UTR act: 178*; Pf gamet viab: -1; STAT1 activator: 18; NF-kB expr up: 1.1; FLuc inh counter: 89*

How did CC(C)n1cnc2cc(NCc3ccccc3O)ccc21 do in these assays?
Pf gamet viab: -2

How did COc1ccc(C(=O)Nc2ccc(C)cn2)c(OC)c1 do in these assays?
FLuc stim CS: 0.1; APP 5'UTR act: 24; Pf gamet viab: -17; STAT1 activator: 29; NF-kB expr up: 1.2; FLuc inh counter: 95*

How did CCOC(=O)/C(=C\c1cccnc1)C(=O)c1cc(C(C)=O)c(Nc2ccccc2)s1 do in these assays?
FLuc stim CS: 1.1; APP 5'UTR act: -45; STAT1 activator: 104; NF-kB expr up: 0.16; FLuc inh counter: -5

Results for CC(C)(C)OC(=O)N1CCC(C(=O)NCC2CCCO2)CC1 (centres undefined) ?
Pf gamet viab: 14

Results for COc1cc(NC(=O)CCc2ccccc2)nc(OC)n1 ?
FLuc stim CS: 1; APP 5'UTR act: 12; STAT1 activator: 106; NF-kB expr up: 1.4; FLuc inh counter: 0

Results for CCN(CC)C(=S)SCC(=O)c1ccccc1 ?
FLuc stim CS: 0.9; APP 5'UTR act: 51; STAT1 activator: 130*; NF-kB expr up: 1.2; FLuc inh counter: 6

Results for Cc1cccc(N/N=C2/COC(C)(C)CC2=O)c1 ?
FLuc stim CS: 0.7; APP 5'UTR act: 71; Pf gamet viab: 0; STAT1 activator: 136*; NF-kB expr up: 1.2; FLuc inh counter: 29

What do the screens show for `CCNc1nc(NCC)nc(SCCOc2ccc(C)cc2)n1`?
FLuc stim CS: 1.1; APP 5'UTR act: -3; STAT1 activator: 98; NF-kB expr up: 1.1; FLuc inh counter: -9

Results for O=C1c2ccccc2C(O)N1Cc1cccs1 (centres undefined) ?
FLuc stim CS: 1; APP 5'UTR act: 24; Pf gamet viab: 55*; STAT1 activator: 95; NF-kB expr up: 1.1; FLuc inh counter: -2

What do the screens show for `O=C(/C=C/Nc1ccccc1F)c1cccs1`?
FLuc stim CS: 0.1; APP 5'UTR act: 175*; Pf gamet viab: -10; STAT1 activator: 100; NF-kB expr up: 7.2*; FLuc inh counter: 95*

What do the screens show for `Cc1ccc(C(=O)c2cc([N+](=O)[O-])ccc2N2CCOCC2)cc1C`?
FLuc stim CS: 1; APP 5'UTR act: -93; STAT1 activator: 110; NF-kB expr up: 1.8; FLuc inh counter: 0

Results for C=CCNC(=O)CCc1nnc(C2(c3ccc(Cl)cc3)CCC2)o1 ?
FLuc stim CS: 1; APP 5'UTR act: 57; Pf gamet viab: -9; STAT1 activator: 140*; NF-kB expr up: 2.9; FLuc inh counter: -2

How did O=C(COC(=O)CC1CCCC1)Nc1cc2c(cc1Cl)C(=O)c1ccccc1C2=O do in these assays?
FLuc stim CS: 1; APP 5'UTR act: 75; STAT1 activator: 129*; NF-kB expr up: 2.5; FLuc inh counter: 1

Results for CN(C(=O)C1CCOC1)c1nnc(-c2ccccn2)s1 (centres undefined) ?
FLuc stim CS: 1; APP 5'UTR act: 13; Pf gamet viab: 15; STAT1 activator: 132*; NF-kB expr up: 1.9; FLuc inh counter: 5

How did Cc1ccc(/C=C/C(=O)c2ccc(N3CCOCC3)cc2)s1 do in these assays?
FLuc stim CS: 0.1; APP 5'UTR act: 106; Pf gamet viab: 9; STAT1 activator: 135*; NF-kB expr up: 3.3; FLuc inh counter: 94*

Results for O=c1c2ccccc2cnn1-c1nc2ccccc2[nH]1 ?
FLuc stim CS: 0; APP 5'UTR act: -69; Pf gamet viab: 47*; STAT1 activator: 12; NF-kB expr up: 0.22; FLuc inh counter: 98*

Results for CCOc1ccc(C(=O)Nc2cccc(NC(=O)c3cccs3)c2)cc1[N+](=O)[O-] ?
FLuc stim CS: 1.1; APP 5'UTR act: -10; Pf gamet viab: 4; STAT1 activator: 90; NF-kB expr up: 0.53; FLuc inh counter: -5

How did O=C(Cc1ccccc1)Nc1nonc1NC(=O)c1ccccc1 do in these assays?
FLuc stim CS: 1.1; APP 5'UTR act: 16; STAT1 activator: 92; NF-kB expr up: 3.7*; FLuc inh counter: -6

What do the screens show for `CC(C)(C)c1ccc(-c2nnc(N)s2)cc1`?
FLuc stim CS: 0.1; APP 5'UTR act: 146*; Pf gamet viab: 13; STAT1 activator: 132*; NF-kB expr up: 4.9*; FLuc inh counter: 87*

Results for CCOc1ccc(NC(=O)Nc2cc(C(C)C)c(O)cc2C)cc1 ?
Pf gamet viab: -14
